Reference: ChEMBL document CHEMBL1123277, “Reactive 5'-substituted thymidine derivatives as potential inhibitors of nucleotide biosynthesis” (J Med Chem, 1986)
pIC50: −log10 of the molar value.

Legend:
[1] = system: P388; experiment: Compound was tested in vivo in […] murine leukemia cells in mice at dose of 200 mg/kg; format: functional; conditions: Mus musculus
[2] = system: HEp-2; experiment: Compound was tested for the cytotoxic concentration that produces 50% inhibition of cloning of H.Ep.-2 cells; format: functional, cell-based; conditions: Homo sapiens, read-out: I50
[3] = Half-life is estimated by TLC; format: ADME
How it was run: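 Reactivity toward thiol was measured at pH 7. A 0.25–0.5% solution of compound in MeOH was mixed 1:1 with 1% mercaptoethanol in pH 7 buffer. Loss of alkylating activity was followed by TLC with 4-(4-nitrobenzyl)pyridine spray, and the half-life was estimated from this.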

[4] = system: L1210; experiment: Compound was tested for the cytotoxic concentration that produces 50% inhibition of L1210 cells; format: functional, cell-based; conditions: Mus musculus, read-out: I50
[5] = system: L1210; experiment: Compound was tested for the cytotoxic concentration that produces 50% inhibition of L1210 cells.; format: functional, cell-based; conditions: Mus musculus, read-out: I50

Cc1cn(C2CC(O)C(CNC(=O)CCl)O2)c(=O)[nH]c1=O (stereo not given)
ILS at 200 mg/kg [1]: 9% | pIC50 [2]: 4.60 | half-life [3]: 3 h | pIC50 [4]: 3.89

Cc1cn(C2CC(O)C(CN(C)C(=O)CCl)O2)c(=O)[nH]c1=O (stereo not given)
pIC50 [5]: < 3.92
